Assays:
[1] = system: human liver microsomes; details: cited from earlier work
[2] = system: rat liver microsomes; details: cited from earlier work
[3] = Plasma pharmacokinetics in rats after intravenous injection; type: in vivo, Sprague Dawley (SD) rats
Outline: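 Male SD rats (220–250 g), fasted overnight and randomized (n=6/group), got 6 mg/kg iv of free or lipid-carrier-formulated ester. An automated collector drew blood at 2–300 min, with saline volume replacement. Plasma was prepared cold and stored at −80°C, then extracted with ice-cold acetonitrile plus internal standard, dried under nitrogen and reconstituted in methanol. LC-MS measured the parent ester and its hydrolysed metabolite.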

- MRT0–∞ of plasma DBZ ([3]; analyte DBZ, rats, intravenous, 6 mg/kg): 0.149±0.015 H
- Elimination from the blood circulation after injection ([3]; preliminary pharmacokinetic studies in rats): eliminated quickly
SMILES: CC1(C)C2CCC1(C)C(OC(=O)C(O)Cc1ccc(O)c(O)c1)C2 (stereo not shown) [DBZ, 1,7,7-trimethylbicyclo[2.2.1]heptan-2-yl 3-[3,4-dihydroxyphenyl]-2-hydroxy-propanoate]
- Metabolism by the liver microsomal enzymes [1]: metabolized quickly
- Metabolism by the liver microsomal enzymes [2]: metabolized quickly
